Screening data from PubChem.
DSG3 Ab inh: human desmoglein-3 autoantibody binding inhibition; 310,000 compounds, 0.48% hits; P32926; DSG3-coupled beads, scFv-anti-DSG3-GFP binding, flow cytometry; hits give low values; binding (percent of control), % at 10 µM;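 active = binding more than 3 SD below its plate's average and above zero; inconclusive = below that plate limit but binding exactly zero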;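 note: hits lower antibody fragment binding to DSG3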
SENP1 FRET inh: SENP1 (human) catalytic domain inhibition; 360,000 compounds, 0.21% hits; AID 624204; Q9P0U3; recombinant SENP1 catalytic domain, CyPet-SUMO1-YPet FRET cleavage; inhibition, % at 10 µM;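 active = inhibition at least 30% at 10 µM, raw YFP signal under a set limit, fluorescence ratio 0.5 to 1.5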
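system = hSENP1 catalytic domain, recombinant | reagent = SFCypet-SUMO1-SFYpet substrate at 25 nM | doses = one dose per compound, 10 µM, 0.5% DMSO | incubation = enzyme reaction for 50 min at room temperature, dark | measured by = FRET, CFP and YFP emission | controls = no-enzyme low, enzyme-DMSO high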
Exocytosis inh: lytic granule exocytosis inhibition | 360,000 compounds, 0.66% hits | inhibition, % at 10 µM | AID 651702 | TALL-104 LAMP-1 surface exposure, flow cytometry; cells stimulated with thapsigargin and PMA;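 active = inhibition above about 55%, limit read from the data; inconclusive = no clear call, values can overlap the other calls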
Myeloid diff 2: compounds promoting myeloid differentiation; ER-HoxA9 myeloid progenitors, lysozyme-GFP differentiation, flow cytometry; calls only at 10 µM; 360,000 compounds, 1% hits; AID 624256;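 active = normalized GFP-positive differentiation at or above the plate's own cutoff, the solvent-only control mean plus 3 SD; inconclusive = no clear call, values can overlap the other calls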;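 note: cells exposed to compound for four days before flow analysis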
H9c2 protect: protects H9c2 cardiomyocytes from peroxide injury. H2O2 injury protection, ATPLite, 2 h. protection from H2O2 cell death, % at 20 µM. 360,000 compounds, 0.63% hits;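 active = compounds giving at least 50% protection of heart cells from peroxide-induced death in the single-dose screen, raw or plate-pattern-corrected value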
HNF4A DNA FP: change in binding of human HNF4 alpha to DNA; HNF4a-FITC DNA binding, fluorescence polarization, 1 h; activity change, % at 10 µM; P41235; 360,000 compounds, 0.3% hits; in the data active = activity change above about 30%, passing the limit was not always enough
Target sequence (P41235 whole entry, looked up): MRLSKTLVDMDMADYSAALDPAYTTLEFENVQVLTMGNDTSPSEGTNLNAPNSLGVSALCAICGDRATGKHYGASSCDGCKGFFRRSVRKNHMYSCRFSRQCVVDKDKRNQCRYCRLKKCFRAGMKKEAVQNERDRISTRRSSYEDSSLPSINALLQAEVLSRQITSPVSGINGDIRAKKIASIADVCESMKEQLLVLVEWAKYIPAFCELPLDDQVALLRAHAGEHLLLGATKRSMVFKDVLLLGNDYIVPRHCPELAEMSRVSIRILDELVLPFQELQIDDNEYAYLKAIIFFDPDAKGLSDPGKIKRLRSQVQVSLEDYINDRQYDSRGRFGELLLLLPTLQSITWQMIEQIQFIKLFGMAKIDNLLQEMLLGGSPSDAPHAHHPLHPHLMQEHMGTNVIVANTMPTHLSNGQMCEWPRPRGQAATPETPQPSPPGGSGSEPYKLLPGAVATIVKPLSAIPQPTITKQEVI
Of the large screens only hits and unclear results are named; the others gave an inactive call. Only some compounds are listed: those with a hit (about 3% of all), similar ones and a draw of the others.

O=C(c1ccoc1)N1CCN(c2cc(-c3ccccc3)nc3cc(-c4ccccc4)nn23)CC1	none
O=C(OCCOc1ccccc1)c1n[nH]c2ccccc12	none
Cn1c(=O)n(CCc2ccccc2)c(=O)c2c1nc1n2CCCN1CCc1ccccc1	H9c2 protect 106 (no result: DSG3 Ab inh)
Cc1ccc(S(=O)(=O)N(CC2CO2)c2cc(Cl)ccc2Cl)cc1 (centres undefined)	none (no result: DSG3 Ab inh)
O=C(COC(=O)CCc1nc2ccccc2c(=O)[nH]1)Nc1c(Cl)cccc1C(F)(F)F	H9c2 protect 52
CCC(=O)N1CCN(c2ccc(NC(=O)c3cc4ccccc4o3)cc2Cl)CC1	H9c2 protect 53.0 (no result: DSG3 Ab inh)
Cc1ccn2c(CN(C)CCn3nc(C)cc3C)c(C(=O)N3CCCCCC3)nc2c1	none
CN(C)N(Cc1ccccc1)C(=O)C(O)(c1ccccc1)c1ccccc1	H9c2 protect 60
COc1ccc(-c2csc(Nc3ncccc3C)n2)cc1OC	none
CSc1cccc(NC(=O)C2CCCN(S(C)(=O)=O)C2)c1 (centres undefined)	none
CC(C)(C)c1csc(NNC(=O)c2ccc(Br)cc2)n1	H9c2 protect 54.8
Cc1cc(=O)oc2c(C)c(OC(C)C(=O)NCCN3CCOCC3)ccc12 (centres undefined)	none
CC(C)OCCCN(C)C1CCN(S(=O)(=O)c2csc(C(N)=O)c2)CC1	none
COc1cc(/C=C2\SC(=S)N(Nc3ccccc3)C2=O)ccc1O	HNF4A DNA FP 37
COc1cc(/C=C2\SC(=S)N(NC(=O)c3ccc(O)cc3)C2=O)ccc1O	HNF4A DNA FP 50
NC(N)=N/N=C(\N=Nc1ccccc1)c1ccc(Cl)cc1	Exocytosis inh 56.3, Myeloid diff 2 inconclusive
O=C(O)Cc1sc(NC2CCCCC2)nc1-c1ccc(Cl)cc1	Myeloid diff 2 active
Cc1oc(C(C)(C)C)cc1C(=O)NC1CCN(Cc2ccccc2)CC1	none (no result: DSG3 Ab inh)
CCOC(=O)/C(C#N)=N\Nc1cc(Cl)ccc1OC	HNF4A DNA FP 75
COc1ccc(Cl)cc1-n1c(C)ccc1C	none
O=c1[nH]c2ccccc2cc1CN(Cc1cccnc1)S(=O)(=O)c1ccc(Cl)cc1	none
O=C1N=c2ccccc2=C1c1sc(NS(=O)(=O)c2ccccc2)nc1O	none
NC(=O)c1ccc(Nc2nnc(-c3ccc(O)cc3)c3ccccc23)cc1	H9c2 protect 59.1
CCOC(=O)c1c(C)[nH]c(C(=O)COc2ccc3ccc(=O)oc3c2)c1C	H9c2 protect 52.3
O=C1N=c2ccccc2=C1c1sc(NS(=O)(=O)Cc2ccccc2)nc1O	none
CC1=NOC(=O)/C1=C\c1ccc(-c2cc(Cl)ccc2Cl)o1	Exocytosis inh 73.6
O=C(/C=C/c1cccc([N+](=O)[O-])c1)c1ccc([N+](=O)[O-])o1	Myeloid diff 2 active
Cc1cc(SCC(=O)c2ccc(O)c(O)c2)nc2ccccc12	H9c2 protect 51.0
COc1cc(NC(=O)c2csc(-c3ccncc3)n2)cc(C(=O)Nc2cccc(C(F)(F)F)c2)c1	H9c2 protect 59
CCCOc1ccc(C(=O)Nc2ccc(S(=O)(=O)N3C[C@@H]4C[C@@H](C3)c3cccc(=O)n3C4)cc2)cc1	none
Cc1ccc(S(=O)(=O)N2CCC(C(=O)OCC(=O)NC(C)c3ccc(F)cc3)CC2)cc1C (centres undefined)	none (no result: DSG3 Ab inh)
COc1ccc(N2C(=O)C3CC(C)=C(C)CC3C2=O)c(OC)c1 (centres undefined)	none
O=C(COC(=O)/C=C/c1cn(-c2ccccc2)nc1-c1ccc2c(c1)OCCO2)NC1CCS(=O)(=O)C1 (centres undefined)	H9c2 protect 56.8
Cc1ccccc1NC(=O)COC(=O)CCc1nc2ccccc2c(=O)[nH]1	H9c2 protect 65
CCOc1ccc(CCNC(=O)CSc2ncn[nH]2)cc1OCC	none
Cc1oc2ccc(O)cc2c1C(=O)c1ccc(F)cc1	none
CNC(=O)OCc1nc(SSC(C)(C)C)n(C)c1COC(=O)NC	Myeloid diff 2 inconclusive
O=C(COc1cccc(Cl)c1)Nc1cc(S(=O)(=O)N2CCOCC2)ccc1N1CCOCC1	Myeloid diff 2 active
CC(C)(C)OC(=O)NCc1ccc(CNC(=O)c2[nH]cnc2C(=O)NCC(=O)OCc2ccccc2)cc1	none
Cc1csc(SCC(=O)NC(=O)NCCC(C)C)n1	none
O=C1C2C3C=CC(C3)C2C(=O)N1c1ccccc1 (centres undefined)	none
